Measurements as given in ChEMBL document CHEMBL1177701, “Synthesis, biological evaluation, and structure-activity relationships of dithiolethiones as inducers of cytoprotective phase 2 enzymes” (J Med Chem, 2010).
Active and inactive are the calls of the source. No cut-off for these calls is given here.

What was measured:
[1] = tested on: Rattus norvegicus; assay: Ex vivo induction of GST in Sprague-Dawley rat bladder at 7.5 umol/kg/day, po for 10 days measured on day 11 relative to control; type: functional
Outline: (§1)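 Female Sprague-Dawley rats, 6 per group, gavaged with compound at 7.5 µmol/kg/day or soya oil for 10 days and killed on day 11. Bladder homogenized in ice-cold 0.2% Triton X-100 and cleared by centrifugation. NQO1 activity measured by the Ernster method, GST by the Habig method. Reported as treated/control mean ± SEM, ANOVA with Student-Newman-Keuls test.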

[2] = tested on: Rattus norvegicus; assay: Ex vivo induction of NQO1 in Sprague-Dawley rat bladder at 7.5 umol/kg/day, po for 10 days measured on day 11 relative to control; type: functional; outline: as §1
[3] = Dissociation constant, pKa of the compound; type: physicochemical
[4] = tested on: Rattus norvegicus; assay: Ex vivo induction GST-mu protein expression in Sprague-Dawley rat bladder at 7.5 umol/kg/day, po for 10 days measured on day 11 by Western blot analysis; type: functional, organism-based
Outline: (§2)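 Female Sprague-Dawley rats, 3 per group, gavaged once daily with compound at 7.5 µmol/kg or soya oil vehicle for 10 days. Killed on day 11. Bladder homogenized in 10 mM Tris-HCl pH 7.4, 0.25 M sucrose, 1 mM PMSF, 1 µg/ml leupeptin. 25-40 µg protein run by SDS-PAGE, then Western blot, with GAPDH as loading control.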

[5] = tested on: NBT2; assay: Induction of GCL protein expression in Nrf gene knockout rat NBT2 cells at 25 uM after 24 hrs Western blot analysis; type: functional, cell-based
Outline: (§3)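 NBT-II cells transfected with Nrf2 stealth RNAi or control RNAi (0.584 nmol per dish, lipofectamine 2000) for 48 h. Then treated with compound at 25 µM or vehicle for 24 h, with 0.1% DMSO final. Lysates analyzed by Western blot for Nrf2, GCL, GST-α, GST-μ and NQO1, with GAPDH as loading control.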

[6] = molecular target: T1, Nuclear factor erythroid 2-related factor 2 (Rattus norvegicus) (UniProt O54968); assay: Induction of Nrf-mediated NQO1 protein expression in wild type rat NBT2 cells at 25 uM after 24 hrs Western blot analysis; type: functional, cell-based; outline: as §3
T1 sequence (whole entry): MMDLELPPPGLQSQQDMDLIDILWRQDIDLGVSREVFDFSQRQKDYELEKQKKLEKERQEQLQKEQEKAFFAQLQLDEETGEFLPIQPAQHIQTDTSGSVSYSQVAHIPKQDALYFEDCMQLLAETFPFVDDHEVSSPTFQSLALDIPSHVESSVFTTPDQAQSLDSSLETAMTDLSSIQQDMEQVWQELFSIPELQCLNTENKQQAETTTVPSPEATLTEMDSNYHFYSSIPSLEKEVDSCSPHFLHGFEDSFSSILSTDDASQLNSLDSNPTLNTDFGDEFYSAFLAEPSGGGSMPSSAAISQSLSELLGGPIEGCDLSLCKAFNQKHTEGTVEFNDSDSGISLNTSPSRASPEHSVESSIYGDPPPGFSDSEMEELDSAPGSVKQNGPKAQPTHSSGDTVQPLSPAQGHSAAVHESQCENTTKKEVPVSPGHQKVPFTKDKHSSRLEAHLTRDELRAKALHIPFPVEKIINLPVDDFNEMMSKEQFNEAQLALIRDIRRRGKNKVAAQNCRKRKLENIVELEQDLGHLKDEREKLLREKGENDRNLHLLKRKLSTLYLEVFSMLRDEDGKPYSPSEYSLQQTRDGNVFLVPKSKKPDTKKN

[7] = molecular target: T1, Nuclear factor erythroid 2-related factor 2 (Rattus norvegicus); assay: Induction of Nrf-mediated GCL protein expression in wild type rat NBT2 cells at 25 uM after 24 hrs Western blot analysis; type: functional, cell-based; outline: as §3
[8] = tested on: Rattus norvegicus; assay: Ex vivo induction GCL protein expression in Sprague-Dawley rat bladder at 7.5 umol/kg/day, po for 10 days measured on day 11 by Western blot analysis; type: functional, organism-based; outline: as §2
[9] = tested on: Rattus norvegicus; assay: Ex vivo induction of NQO1 in Sprague-Dawley rat stomach at 7.5 umol/kg/day, po for 10 days measured on day 11 relative to control; type: functional
Outline: (§4)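 Organs taken from the same rats used for the bladder study: female Sprague-Dawley, compound at 7.5 µmol/kg/day by gavage or soya oil for 10 days, killed on day 11. GI contents rinsed out under cold water and tissues stored at −80°C. Homogenized in 0.2% Triton X-100 and centrifuged. Supernatant NQO1 activity measured by the Ernster method, expressed as treated/control.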

[10] = tested on: Rattus norvegicus; assay: Ex vivo induction of NQO1 in Sprague-Dawley rat kidney at 7.5 umol/kg/day, po for 10 days measured on day 11 relative to control; type: functional; outline: as §4
[11] = tested on: NBT2; assay: Induction of GST-mu protein expression in rat NBT2 cells after 24 hrs by Western blot analysis; type: functional, cell-based
Outline: (§5)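 NBT-II rat bladder carcinoma cells grown in MEM with 10% FBS. Plated overnight, then exposed to compound at 25 or 50 µM for 24 h, with 0.1% DMSO final. Cells trypsinized, lysed with 1 mM PMSF and sonicated. 25-40 µg protein taken for Western blot, GAPDH as loading control. At least two experiments.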

[12] = tested on: Rattus norvegicus; assay: Ex vivo induction of NQO1 in Sprague-Dawley rat liver at 7.5 umol/kg/day, po for 10 days measured on day 11 relative to control; type: functional; outline: as §4
[13] = tested on: NBT2; assay: Induction of NQO1 protein expression in Nrf gene knockout rat NBT2 cells at 25 uM after 24 hrs Western blot analysis; type: functional, cell-based; outline: as §3
[14] = tested on: Rattus norvegicus; assay: Ex vivo induction GST-alpha protein expression in Sprague-Dawley rat bladder at 7.5 umol/kg/day, po for 10 days measured on day 11 by Western blot analysis; type: functional, organism-based; outline: as §2
[15] = tested on: Rattus norvegicus; assay: Ex vivo induction of NQO1 in Sprague-Dawley rat ileum at 7.5 umol/kg/day, po for 10 days measured on day 11 relative to control; type: functional; outline: as §4
[16] = tested on: NBT2; assay: Induction of GST-mu protein expression in Nrf gene knockout rat NBT2 cells at 25 uM after 24 hrs Western blot analysis; type: functional, cell-based; outline: as §3
[17] = tested on: Rattus norvegicus; assay: Ex vivo induction of NQO1 in Sprague-Dawley rat colon at 7.5 umol/kg/day, po for 10 days measured on day 11 relative to control; type: functional; outline: as §4
[18] = tested on: NBT2; assay: Induction of GCL protein expression in rat NBT2 cells at 25 to 50 uM after 24 hrs by Western blot analysis; type: functional, cell-based; outline: as §5
[19] = tested on: Rattus norvegicus; assay: Ex vivo induction of NQO1 in Sprague-Dawley rat lung at 7.5 umol/kg/day, po for 10 days measured on day 11 relative to control; type: functional; outline: as §4
[20] = molecular target: T1, Nuclear factor erythroid 2-related factor 2 (Rattus norvegicus); assay: Induction of Nrf in wild type rat NBT2 cells at 25 uM after 24 hrs Western blot analysis; type: functional, cell-based; outline: as §3
[21] = tested on: Rattus norvegicus; assay: Ex vivo induction GST-pi protein expression in Sprague-Dawley rat bladder at 7.5 umol/kg/day, po for 10 days measured on day 11 by Western blot analysis; type: functional, organism-based; outline: as §2
[22] = tested on: NBT2; assay: Induction of GST-alpha protein expression in Nrf gene knockout rat NBT2 cells at 25 uM after 24 hrs Western blot analysis; type: functional, cell-based; outline: as §3
[23] = tested on: NBT2; assay: Induction of GST-alpha protein expression in rat NBT2 cells after 24 hrs by Western blot analysis; type: functional, cell-based; outline: as §5
[24] = molecular target: T1, Nuclear factor erythroid 2-related factor 2 (Rattus norvegicus); assay: Induction of Nrf-mediated GST-alpha protein expression in wild type rat NBT2 cells at 25 uM after 24 hrs Western blot analysis; type: functional, cell-based; outline: as §3
[25] = tested on: Rattus norvegicus; assay: Ex vivo induction of NQO1 in Sprague-Dawley rat duodenum at 7.5 umol/kg/day, po for 10 days measured on day 11 relative to control; type: functional; outline: as §4
[26] = tested on: NBT2; assay: Induction of NQO1 protein expression in rat NBT2 cells after 24 hrs by Western blot analysis; type: functional, cell-based; outline: as §5
[27] = tested on: NBT2; assay: Induction of Nrf protein expression in Nrf gene knockout rat NBT2 cells at 25 uM after 24 hrs Western blot analysis; type: functional, cell-based; outline: as §3
[28] = molecular target: T1, Nuclear factor erythroid 2-related factor 2 (Rattus norvegicus); assay: Induction of Nrf-mediated GST-mu protein expression in wild type rat NBT2 cells at 25 uM after 24 hrs Western blot analysis; type: functional, cell-based; outline: as §3
[29] = tested on: NBT2; assay: Induction of GST-pi protein expression in rat NBT2 cells at 25 to 50 uM after 24 hrs by Western blot analysis; type: functional, cell-based; outline: as §5
[30] = tested on: Rattus norvegicus; assay: Ex vivo induction of NQO1 in Sprague-Dawley rat jejunum at 7.5 umol/kg/day, po for 10 days measured on day 11 relative to control; type: functional; outline: as §4

Oc1ccc(-c2cc(=S)ss2)cc1
fold change (FC) [1]: 0.95
fold change (FC) [2]: 1.02

S=c1ssc(S)c1-c1ccccc1
fold change (FC) [1]: 1.03
fold change (FC) [2]: 1.11

O=c1ccss1
fold change (FC) [1]: 1.01
fold change (FC) [2]: 1.26

O=C(O)c1cc(=S)ss1
pKa [3]: 1.2
fold change (FC) [1]: 1.11
fold change (FC) [2]: 1.27

S=c1ssc2c1CCCCCC2
fold change (FC) [1]: 1.11
fold change (FC) [2]: 1.08

Cc1cssc1=S
fold change (FC) [1]: 1.23
fold change (FC) [2]: 1.83

COC(=O)c1cssc1=S
Activity [4]: Active
Activity [5]: inactive
Activity [6]: Active
Activity [7]: Active
Activity [8]: Active
fold change (FC) [9]: 2.36
fold change (FC) [10]: 1.45
Activity [11]: Dose-dependent effect
fold change (FC) [12]: 1.07
Activity [13]: inactive
Activity [14]: Active
fold change (FC) [15]: 0.95
Activity [16]: inactive
fold change (FC) [17]: 0.89
Activity [18]: Active
fold change (FC) [19]: 1.07
Activity [20]: Active
Activity [21]: inactive
Activity [22]: inactive
Activity [23]: Dose-dependent effect
Activity [24]: Active
fold change (FC) [1]: 2.69
fold change (FC) [25]: 1.17
Activity [26]: Dose-dependent effect
Activity [27]: inactive
fold change (FC) [2]: 5.05
Activity [28]: Active
Activity [29]: inactive
fold change (FC) [30]: 1.13

Cc1cc(=S)ss1
fold change (FC) [1]: 1.08
fold change (FC) [2]: 1.23

COC(=O)C1CCc2c1ssc2=S (stereo not drawn)
fold change (FC) [9]: 1.98
fold change (FC) [10]: 1.76
fold change (FC) [12]: 1.1
fold change (FC) [15]: 1.07
fold change (FC) [17]: 1.07
fold change (FC) [19]: 1.08
fold change (FC) [1]: 2.31
fold change (FC) [25]: 1.14
fold change (FC) [2]: 4.39
fold change (FC) [30]: 1.11

O=C(O)c1cssc1=S
pKa [3]: 2.8
fold change (FC) [1]: 2.11
fold change (FC) [2]: 3.69

S=c1ssc2c1CCCCC2
fold change (FC) [1]: 1.14
fold change (FC) [2]: 1.2

CC1CCc2c1ssc2=S (stereo not drawn)
fold change (FC) [1]: 1.3
fold change (FC) [2]: 1.91

COC(=O)c1c(C)ssc1=S
fold change (FC) [1]: 1.24
fold change (FC) [2]: 1.24
